The subject of assay [1] is Escherichia coli. Kind of assay: Antimicrobial activity against AcrAB-deficient Escherichia coli AG100AX harboring pBADomeganorM plasmid containing Neisseria gonorrhoeae multidrug efflux pump NorM after 18 to 24 hrs by two fold dilution method. The format is functional.
For assay [2], the system named is Escherichia coli. As to the kind of experiment: Antimicrobial activity against AcrAB-deficient Escherichia coli AG100AX harboring pBAD plasmid after 18 to 24 hrs by two fold dilution method. The assay is classed as functional. Put shortly: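 Twofold agar dilution on LB agar containing the antimicrobial, inoculum 10⁴ CFU/spot. Growth was scored after 18–24 h at 37°C, and each MIC determination was repeated at least four times.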

The test system of assay [3] is Escherichia coli. Kind of assay: Antimicrobial activity against AcrAB-deficient Escherichia coli AG100AX harboring pBADomegaydhE plasmid containing Escherichia coli multidrug efflux pump YdhE after 18 to 24 hrs by two fold dilution method. The assay is classed as functional.
Assay [4] in a line: Binding affinity to Neisseria gonorrhoeae FA19 multidrug efflux protein NorM expressed in Escherichia coli AG100AX in presence of 0.02% DDM surfactant by fluorescence polarization assay. (In fluorescence polarisation assays a small probe gives low polarisation when free and higher when bound to something large.)
Assay [5] deals with T1, Multidrug resistance protein MdtK (Escherichia coli (strain K12), UniProt P37340).
T1 sequence (P37340 whole entry): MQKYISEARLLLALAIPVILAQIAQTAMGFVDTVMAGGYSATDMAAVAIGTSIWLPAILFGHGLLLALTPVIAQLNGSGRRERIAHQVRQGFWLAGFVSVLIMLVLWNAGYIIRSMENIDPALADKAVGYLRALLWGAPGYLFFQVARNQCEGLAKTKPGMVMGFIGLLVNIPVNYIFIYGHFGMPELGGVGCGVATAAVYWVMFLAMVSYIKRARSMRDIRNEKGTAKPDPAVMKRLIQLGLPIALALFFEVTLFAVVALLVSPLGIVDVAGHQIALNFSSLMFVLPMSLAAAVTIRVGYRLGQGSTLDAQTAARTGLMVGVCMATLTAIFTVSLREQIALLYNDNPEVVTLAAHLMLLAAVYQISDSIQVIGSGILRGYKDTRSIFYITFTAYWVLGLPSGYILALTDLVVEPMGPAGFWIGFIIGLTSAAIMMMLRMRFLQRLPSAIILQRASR
Kind of assay: Binding affinity to Escherichia coli K-12 multidrug efflux protein YdhE […] in presence of 0.02% DDM surfactant by fluorescence polarization assay.

Assay [6] is described as follows: Binding affinity to Neisseria gonorrhoeae FA19 multidrug efflux protein NorM […] using Scatchard plot in presence of 0.02% DDM surfactant by fluorescence polarization assay.
Assay [7] deals with T1, Multidrug resistance protein MdtK. As to the kind of experiment: Binding affinity to purified detergent-solubilized Escherichia coli K-12 multidrug efflux protein YdhE by equilibrium dialysis method. Put shortly: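 YdhE carried a C-terminal His6 tag and was overproduced in E. coli TOP10 by L-arabinose induction. It was solubilized in 1% DDM, then purified by Ni2+-affinity and G-200 sizing in 20 mM HEPES-NaOH pH 7.5 with 0.02% DDM. Purity was >90% by SDS-PAGE. Rhodamine 6G binding was measured by equilibrium dialysis to give the KD and the binding stoichiometry.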
A general note: In equilibrium dialysis only unbound substance equilibrates across the membrane.

Assay [8] in a line: Binding affinity to Neisseria gonorrhoeae FA19 multidrug efflux protein NorM expressed in Escherichia coli AG100AX at pH 8.5 by fluorescence polarization assay. The gist of the method: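 Rhodamine 6G (1 μM) binding to purified DDM-solubilized His6-NorM, measured by steady-state fluorescence polarization across pH 5.8 to 8.5. Excitation 527 nm, emission 550 nm, 25°C, 5-min equilibration per titration point. KD fitted at each pH.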

Assay [9] concerns the target T2, Multidrug efflux pump subunit AcrB (Escherichia coli (strain K12), UniProt P31224).
T2 sequence (P31224 whole entry): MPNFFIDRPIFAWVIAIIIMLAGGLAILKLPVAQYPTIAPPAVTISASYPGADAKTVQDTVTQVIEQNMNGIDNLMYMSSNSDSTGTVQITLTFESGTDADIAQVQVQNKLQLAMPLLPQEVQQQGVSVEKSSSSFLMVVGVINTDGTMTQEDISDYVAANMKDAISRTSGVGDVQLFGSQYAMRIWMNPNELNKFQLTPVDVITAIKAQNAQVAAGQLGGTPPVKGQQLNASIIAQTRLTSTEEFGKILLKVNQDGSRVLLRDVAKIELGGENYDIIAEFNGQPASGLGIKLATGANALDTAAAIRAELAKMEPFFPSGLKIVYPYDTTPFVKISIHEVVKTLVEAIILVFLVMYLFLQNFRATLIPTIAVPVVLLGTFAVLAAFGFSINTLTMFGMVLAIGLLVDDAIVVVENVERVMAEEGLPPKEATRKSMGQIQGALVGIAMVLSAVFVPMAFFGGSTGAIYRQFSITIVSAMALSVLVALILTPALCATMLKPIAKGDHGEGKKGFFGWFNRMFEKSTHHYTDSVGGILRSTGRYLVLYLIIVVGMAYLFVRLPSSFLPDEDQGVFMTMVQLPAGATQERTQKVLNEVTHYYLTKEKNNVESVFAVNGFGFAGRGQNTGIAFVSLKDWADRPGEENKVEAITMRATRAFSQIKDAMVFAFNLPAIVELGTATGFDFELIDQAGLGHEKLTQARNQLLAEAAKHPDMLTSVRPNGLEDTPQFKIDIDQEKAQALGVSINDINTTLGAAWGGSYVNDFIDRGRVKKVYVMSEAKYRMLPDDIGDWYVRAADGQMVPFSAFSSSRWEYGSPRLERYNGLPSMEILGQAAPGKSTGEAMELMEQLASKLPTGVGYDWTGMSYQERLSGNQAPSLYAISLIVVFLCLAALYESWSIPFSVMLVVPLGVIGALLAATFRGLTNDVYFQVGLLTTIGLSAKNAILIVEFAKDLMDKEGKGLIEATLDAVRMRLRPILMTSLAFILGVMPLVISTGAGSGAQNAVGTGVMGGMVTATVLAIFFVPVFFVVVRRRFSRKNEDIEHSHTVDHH
Kind of assay: Binding affinity to Escherichia coli K-12 multidrug efflux protein AcrB at pH 8.4 by equilibrium dialysis method.

Assay [10] is described as follows: Binding affinity to Neisseria gonorrhoeae FA19 multidrug efflux protein NorM expressed in Escherichia coli AG100AX in presence of => 100 mM NaCl by fluorescence polarization assay. The gist of the method:
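NaCl at 100 to 400 mM added to rhodamine 6G (1 μM) binding mixtures with purified His6-NorM in 20 mM HEPES-NaOH pH 7.5, 0.02% DDM.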

Take `CC/N=c1\cc2oc3cc(NCC)c(C)cc3c(-c3ccccc3C(=O)OCC)c-2cc1C.Cl` [RHODAMINE 6G HYDROCHLORIDE]: the MIC turned out to be 12.5 µg/mL in the assay on Escherichia coli [1], 3.12 µg/mL in the assay on Escherichia coli [2] and 12.5 µg/mL against Escherichia coli [3]. Also, the dissociation constant Kd in assay [4] was determined as 3.4 µM; in assay [5], 3 µM; in assay [6] it was 3.6 µM; in assay [7], 3 µM; in [8], 2.6 µM; in assay [9], 10.3 µM. Also, the Kd in assay [10] amounted to 2.5 µM.

As a reminder, the MIC is the lowest concentration found to suppress growth. In general, Kd refers to the free concentration of one partner at which half of the binding sites on the other are occupied at equilibrium, for simple one-to-one binding.

The record behind these values is ChEMBL document CHEMBL1671618, “Functional cloning and characterization of the multidrug efflux pumps NorM from Neisseria gonorrhoeae and YdhE from Escherichia coli” (Antimicrob Agents Chemother, 2008).
